# Laboratory results: ChEMBL document CHEMBL1806465, “Synthesis and biological evaluation of 4-nitro-substituted 1,3-diaryltriazenes as a novel class of potent antitumor agents” (Eur J Med Chem, 2011)
# Calls of active or inactive are those of the source. The calls are words filed in the database; no cut-off is given here.
# Tests used:
# [1] = test system: HeLa; experiment: Cytotoxicity against human HeLa cells after 72 hrs by MTT assay; assay type: functional, cell-based
# [2] = Solubility of the compound in water; assay type: physicochemical; details: buffer
# [3] = Solubility of the compound in DMSO; assay type: physicochemical
# [4] = Stability of the compound in DMSO after 26.25 hrs by LC/MS/MS analysis in presence of 10% FBS; assay type: physicochemical; details: cattle; for Stability: 26.25 h; for remaining at 26.25 h: DMSO with 10% FBS, read-out: Stability
# [5] = test system: Nucleic Acid; experiment: Binding affinity to calf thymus DNA assessed as change in melting temperature at compound to DNA ratio of 0.3; assay type: nucleic-acid assay; details: Bos taurus
# How it was run: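 ct-DNA sonicated, filtered, in Na-cacodylate buffer pH 7, I = 0.05 mol dm-3, 2 x 10^-5 mol dm-3 (as phosphate, ε260 = 6600); compound/DNA ratio 0.3. Absorbance at 260 nm followed versus temperature, compound absorbance subtracted, curves normalized. Tm taken from first-derivative maximum, confirmed by tangent method; ΔTm = Tm(complex) − Tm(free DNA), mean of ≥2 runs, error ±0.5 °C.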
# [6] = test system: L1210; experiment: Cytotoxicity against mouse L1210 cells at 32 uM; assay type: functional
solubility [3] [µM],Compound,IC50 [1] [nM],also measured
–,CC(=O)N(/N=N/c1ccc([N+](=O)[O-])cc1)c1ccc([N+](=O)[O-])cc1,63000,–
–,O=[N+]([O-])c1ccc(/N=N/Nc2ccc([N+](=O)[O-])cc2F)c(F)c1,–,solubility [2]: Insoluble
–,O=C(c1ccc(F)cc1)N(/N=N/c1ccc([N+](=O)[O-])cc1Br)c1ccc([N+](=O)[O-])cc1Br,580,–
–,O=C(c1ccccc1C(F)(F)F)N(/N=N/c1ccc([N+](=O)[O-])cc1C(F)(F)F)c1ccc([N+](=O)[O-])cc1C(F)(F)F,5350,–
43.5,O=[N+]([O-])c1ccc(N=NNc2ccc([N+](=O)[O-])cc2)cc1,–,–
–,O=C(c1cccc(F)c1)N(/N=N/c1ccc([N+](=O)[O-])cc1Cl)c1ccc([N+](=O)[O-])cc1Cl,2500,–
–,O=C(c1cccc(C(F)(F)F)c1)N(/N=N/c1ccc([N+](=O)[O-])cc1C(F)(F)F)c1ccc([N+](=O)[O-])cc1C(F)(F)F,750,–
–,O=[N+]([O-])c1ccc(/N=N/Nc2ccc([N+](=O)[O-])cc2)cc1,–,Activity [1]: inactive
–,O=C(c1ccc(C(F)(F)F)cc1)N(/N=N/c1ccc([N+](=O)[O-])cc1Cl)c1ccc([N+](=O)[O-])cc1Cl,1060,–
52.1,CC(=O)Oc1ccc(/C=C/C(=O)N(/N=N/c2cccc(F)c2)c2cccc(F)c2)cc1OC(C)=O,–,Activity [1]: inactive
–,O=C(c1cccc(F)c1)N(/N=N/c1ccc([N+](=O)[O-])cc1C(F)(F)F)c1ccc([N+](=O)[O-])cc1C(F)(F)F,880,–
–,CC(=O)OCC(=O)N(/N=N/c1ccc([N+](=O)[O-])cc1Br)c1ccc([N+](=O)[O-])cc1Br,490,–
24.1,COc1cc(/C=C/C(=O)N(/N=N/c2cc(C(F)(F)F)ccc2Cl)c2cc(C(F)(F)F)ccc2Cl)cc(OC)c1,–,Activity [1]: inactive
–,O=[N+]([O-])c1ccc(/N=N/Nc2ccc([N+](=O)[O-])cc2Cl)c(Cl)c1,3010,Stability [4]: Stable; solubility [2]: Insoluble; Activity [5]: inactive
–,O=C(c1cccc(C(F)(F)F)c1)N(/N=N/c1ccc([N+](=O)[O-])cc1Cl)c1ccc([N+](=O)[O-])cc1Cl,1180,–
–,O=[N+]([O-])c1ccc(/N=N/Nc2ccc([N+](=O)[O-])cc2C(F)(F)F)c(C(F)(F)F)c1,–,Stability [4]: Stable; solubility [2]: Insoluble
182,CC(=O)N(/N=N/c1cccc(F)c1)c1cccc(F)c1,–,Activity [1]: inactive
–,CC(=O)OCC(=O)N(/N=N/c1ccc([N+](=O)[O-])cc1Cl)c1ccc([N+](=O)[O-])cc1Cl,350,–
–,O=C(Cc1ccccc1)N(/N=N/c1ccc([N+](=O)[O-])cc1Cl)c1ccc([N+](=O)[O-])cc1Cl,530,–
–,O=C(c1ccccc1F)N(/N=N/c1ccc([N+](=O)[O-])cc1Br)c1ccc([N+](=O)[O-])cc1Br,1200,–
16.8,COc1cc(/C=C/C(=O)N(/N=N/c2ccc(Cl)c(C(F)(F)F)c2)c2ccc(Cl)c(C(F)(F)F)c2)ccc1OC(C)=O,–,Activity [1]: inactive
–,COC(=O)N(/N=N/c1ccc([N+](=O)[O-])cc1Cl)c1ccc([N+](=O)[O-])cc1Cl,980,–
–,O=C(c1ccccc1F)N(/N=N/c1ccc([N+](=O)[O-])cc1C(F)(F)F)c1ccc([N+](=O)[O-])cc1C(F)(F)F,800,–
–,O=C(c1cccc(C(F)(F)F)c1)N(/N=N/c1ccc([N+](=O)[O-])cc1Br)c1ccc([N+](=O)[O-])cc1Br,1120,–
214,Fc1cccc(/N=N/Nc2cccc(F)c2)c1,–,Activity [1]: inactive

solubility [3] [µM],Compound,IC50 [1] [nM],also measured
–,O=C(c1ccc(F)cc1)N(/N=N/c1ccc([N+](=O)[O-])cc1C(F)(F)F)c1ccc([N+](=O)[O-])cc1C(F)(F)F,1000,–
186,Fc1ccc(/N=N/Nc2ccc(F)cc2F)c(F)c1,–,Activity [1]: inactive
40.3,COc1cc(/C=C/C(=O)N(/N=N/c2cc(C(F)(F)F)ccc2Cl)c2cc(C(F)(F)F)ccc2Cl)ccc1OC(C)=O,–,Activity [1]: inactive
28.1,COc1ccc(/C=C/C(=O)N(/N=N/c2cc(C(F)(F)F)ccc2Cl)c2cc(C(F)(F)F)ccc2Cl)cc1OC,–,Activity [1]: inactive
–,O=C(c1ccccc1C(F)(F)F)N(/N=N/c1ccc([N+](=O)[O-])cc1Br)c1ccc([N+](=O)[O-])cc1Br,13300,–
–,O=C(c1ccccc1C(F)(F)F)N(/N=N/c1ccc([N+](=O)[O-])cc1Cl)c1ccc([N+](=O)[O-])cc1Cl,10600,–
41.3,Clc1cc(Cl)c(/N=N/Nc2cc(Cl)c(Cl)cc2Cl)cc1Cl,–,Activity [1]: inactive
–,CC(=O)NCC(=O)O.N=C(N)c1ccc(/N=N/Nc2ccc(C(=N)N)cc2)cc1 [DIMINAZEN ACETURATE],183000,Activity [6]: 50%
74.6,Clc1ccc(/N=N/Nc2ccc(Cl)c(Cl)c2)cc1Cl,–,–
62.2,FC(F)(F)c1cc(Cl)ccc1/N=N/Nc1ccc(Cl)cc1C(F)(F)F,–,Activity [1]: inactive
186,Fc1ccc(/N=N/Nc2ccc(F)c(F)c2)cc1F,–,Activity [1]: inactive
84.4,COc1ccc(/C=C/C(=O)N(/N=N/c2cc(C(F)(F)F)ccc2Cl)c2cc(C(F)(F)F)ccc2Cl)c(OC)c1,–,Activity [1]: inactive
–,CCOC(=O)CC(=O)N(/N=N/c1ccc([N+](=O)[O-])cc1C(F)(F)F)c1ccc([N+](=O)[O-])cc1C(F)(F)F,300,–
–,O=C(c1ccccc1F)N(/N=N/c1ccc([N+](=O)[O-])cc1Cl)c1ccc([N+](=O)[O-])cc1Cl,2350,–
–,O=C(c1ccccc1)N(/N=N/c1ccc([N+](=O)[O-])cc1Br)c1ccc([N+](=O)[O-])cc1Br,1530,–
–,O=C(CCl)N(/N=N/c1ccc([N+](=O)[O-])cc1C(F)(F)F)c1ccc([N+](=O)[O-])cc1C(F)(F)F,800,–
37.3,Clc1ccc(Cl)c(/N=N/Nc2cc(Cl)ccc2Cl)c1,–,Activity [1]: inactive
–,O=C(CCl)N(/N=N/c1ccc([N+](=O)[O-])cc1Cl)c1ccc([N+](=O)[O-])cc1Cl,550,–
–,CC(=O)Oc1ccc(/C=C/C(=O)N(/N=N/c2ccc(Cl)c(C(F)(F)F)c2)c2ccc(Cl)c(C(F)(F)F)c2)cc1OC(C)=O,43000,–
–,O=C(c1ccccc1)N(/N=N/c1ccc([N+](=O)[O-])cc1Cl)c1ccc([N+](=O)[O-])cc1Cl,590,remaining at 26.25 h [4]: 9%
–,O=C(c1ccccc1)N(/N=N/c1ccc([N+](=O)[O-])cc1C(F)(F)F)c1ccc([N+](=O)[O-])cc1C(F)(F)F,600,remaining at 26.25 h [4]: 63%
–,CC(=O)N(/N=N/c1ccc(Cl)c(C(F)(F)F)c1)c1ccc(Cl)c(C(F)(F)F)c1,50600,–
–,O=C(c1ccc(C(F)(F)F)cc1)N(/N=N/c1ccc([N+](=O)[O-])cc1C(F)(F)F)c1ccc([N+](=O)[O-])cc1C(F)(F)F,690,–
–,CC(=O)N(/N=N/c1ccc([N+](=O)[O-])cc1C(F)(F)F)c1ccc([N+](=O)[O-])cc1C(F)(F)F,–,remaining at 26.25 h [4]: 51%
–,O=[N+]([O-])c1ccc(/N=N/Nc2ccc([N+](=O)[O-])cc2Br)c(Br)c1,940,solubility [2]: Insoluble
